Compound activity: PubChem, The Scripps Research Institute Molecular Screening Center
SIAE inh – human SIAE inhibitors, primary screen, biochemical, fluorescence polarization, FP-Rh probe, 1536-well HTS | Sialate O-acetylesterase (Homo sapiens), Q9HAT2 | SIAE FP-Rh probe binding | inhibition, % at 9.66 µM | 370,000 tested, 0.69% active;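 active means inhibition above a cutoff: mean of compounds within the control limits plus 3 SD of those, cut at about 17% in these data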;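 further: 0% = plate median of compound wells and 100% = probe without SIAE protein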
Target sequence (Q9HAT2 whole entry, looked up): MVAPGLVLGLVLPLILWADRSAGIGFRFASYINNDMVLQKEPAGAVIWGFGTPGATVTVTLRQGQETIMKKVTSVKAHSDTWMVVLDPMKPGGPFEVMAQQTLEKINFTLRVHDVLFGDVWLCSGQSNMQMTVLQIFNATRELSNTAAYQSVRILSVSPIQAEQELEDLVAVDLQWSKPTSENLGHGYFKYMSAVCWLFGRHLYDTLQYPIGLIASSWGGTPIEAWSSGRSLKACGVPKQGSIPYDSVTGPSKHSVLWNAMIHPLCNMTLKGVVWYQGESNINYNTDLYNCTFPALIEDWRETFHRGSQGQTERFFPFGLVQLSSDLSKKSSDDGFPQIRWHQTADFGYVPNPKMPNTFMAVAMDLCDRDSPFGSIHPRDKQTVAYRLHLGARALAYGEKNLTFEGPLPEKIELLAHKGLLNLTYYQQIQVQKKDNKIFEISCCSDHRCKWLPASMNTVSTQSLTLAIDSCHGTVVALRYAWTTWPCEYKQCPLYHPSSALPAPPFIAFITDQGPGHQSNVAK
TCR-CD3 inh – inhibitors of human TCR-CD3 interaction, primary screen, biochemical, fluorescence, TAMRA-labeled TCR probe; T-cell receptor (TCR); inhibition, % at 9.4 µM; 360,000 tested, 0.37% active; AID 651800, 2012;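 further: recombinant mutant TCR 2C K166C tagged with TAMRA read by polarization; 0% = receptor in buffer alone and 100% = receptor with positive control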
mABHD4 FP – ABHD4 inhibitors, primary screen, biochemical, fluorescence polarization, mouse; purified mABHD4, FP-Rh probe fluorescence polarization; inhibition, % at 8.92 µM; 370,000 tested, 0.54% active;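 active means inhibition exceeding the mean over every tested compound plus 3 SD, cut at about 30% in these data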;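 further: 0% = plate median of compound wells and 100% = S159A mutant with DMSO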
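Assay system: Wild-type mouse ABHD4 protein | Medium: HEPES pH 7.0 buffer, 150 mM NaCl, 0.01% Pluronic F-127 | Incubation: Enzyme–compound pre-incubation 45 min, then probe 60 min, both 25 °C | Technique: Fluorescence polarization with parallel and perpendicular emission, 525/598 nm | Evaluation: % inhibition of FP-Rh probe binding versus controls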
HTRA1 inh – HTRA1 serine protease inhibitors, primary screen, biochemical, fluorescence polarization, HTS. recombinant HTRA1, FP-rhodamine activity-based probe. inhibition, % at 5.96 µM. 340,000 tested, 0.5% active. AID 504803, 2011; in the data active means inhibition above about 36%;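 further: 0% = enzyme with DMSO and 100% = wells lacking enzyme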
PRMT1 FP inh – PRMT1 methyltransferase inhibitors, primary screen, biochemical, fluorescence polarization | Protein arginine N-methyltransferase 1 (Homo sapiens), Q99873 | recombinant PRMT1, activity-based probe fluorescence polarization | inhibition, % at 2.79 µM | 370,000 tested, 1.3% active;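 active means inhibition above about 21% made by adding two undisclosed values, limit read from the data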
BSA probe FL – compounds interfering with TAMRA-BSA probe, counter-screen for TCR-CD3 interaction inhibitor project, biochemical, fluorescence, TAMRA-labeled BSA | shares compounds with TCR-CD3 inh | TAMRA-labeled BSA probe fluorescence counterscreen | inhibition, % at 9.4 µM | 1,200 tested, 10% active; in the data active means inhibition above about 23%;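 further: 0% = buffer low control and 100% = reference high control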
TCR-CD3 inh conf – TCR-CD3 interaction inhibitors, retest, confirmation, biochemical, fluorescence, TAMRA-labeled TCR probe. shares compounds with TCR-CD3 inh. TAMRA-labeled TCR probe fluorescence binding assay. inhibition, % at 9.4 µM. 1,200 tested, 48% active
* hit, by the source's call; . = no result shown. Rows were chosen to be rich in hits. Some 2.6% of all compounds tested hit in one or more screens of this group. Unless noted, no stated cut-off is given here; in the data, active means inhibition above about 19%; inactive means the rest.

SMILES	SIAE inh	TCR-CD3 inh	mABHD4 FP	HTRA1 inh	PRMT1 FP inh	BSA probe FL	TCR-CD3 inh conf
Cc1ccc(C(=O)Nc2cnc3ccccn3c2=O)cc1	-6	25*	-8	5	-2	-2	-3
Cc1nc2sc(C(=O)O)c(N)c2c2c1COC(C)(C)C2	-4	-4	0	1	13	.	.
C[C@@H]1Cn2cnc(C(=O)N3CCN(C(=O)OC(C)(C)C)CC3)c2C(=O)N1	3	20*	1	.	0	3	2
COc1cccc(OC)c1C(=O)Nc1ccccc1N1CCCCC1	7	2	-13	-11	-4	.	.
Cc1ccc(S(=O)(=O)N(C)c2ccc(OCC(=O)Nc3nc4c(ccc5ccccc54)s3)cc2)cc1	-15	-9	-2	-28	-1	.	.
CN1CCN(c2nc(-c3ccccn3)nc3ccccc23)CC1	-5	1	0	0	-1	.	.
COc1cccc(C(=O)NNC(=O)c2ccc3ccccc3c2O)c1	1	40*	5	8	11	-7	36*
O=c1cc(-c2ccc(O)cc2)oc2cc(O)c(C3OC(CO)C(O)C(O)C3O)c(O)c12 (stereo not given)	8	28*	3	4	-1	-5	20*
Nc1ccc([N+](=O)[O-])cc1C(=O)NNC(=O)c1ccco1	6	27*	-3	-5	5	-11	32*
CNC(=S)NNC(=O)c1oc2nc(-c3ccccc3)cc(C)c2c1N	-2	29*	12	23	18	-1	18
Cc1cccc(NC(=S)NC2CC3CCCC(C2)N3Cc2ccco2)c1 (stereo not given)	11	3	-1	3	-1	.	.
O=C(Nc1cccc(Cl)c1)O[C@@H]1CC[C@@]23CCCN2C(=O)CCC[C@H]3C1	-5	.	-4	.	-3	.	.
CCOc1ccc(C(=O)CCC(=O)NNC(=O)c2ccccc2O)cc1	3	29*	8	12	5	-3	26*
Oc1cc(O)cc(C=Cc2ccc(O)c(O)c2)c1	-3	21*	27	.	18	-8	14
O=C(NCCO)[C@H](Cc1ccccc1)NC1(C(=O)NCCc2c[nH]c3ccccc23)CCCCC1	3	.	0	.	-2	.	.
CC(=O)Nc1ccc(SC[C@H](Cc2ccccc2)N2CCN(CC(C)C)CCC2=O)cc1	-8	-6	-1	-8	19	.	.
O=C(OC12CCCN(C1)/C(=C/c1ccncc1)C2)C1CCCCC1 (stereo not given)	2	.	4	.	-2	.	.
CC(C)(C)C(=O)OC12CCCN(C1)/C(=C/c1ccncc1)C2 (stereo not given)	-7	.	0	.	0	.	.
Cc1cc2c(nc1C)CCCN2Cc1ccccn1	12	39*	18	.	19	39*	34*
Cc1cc(C)n(Cc2ccc(C(=O)N/N=C/c3ccc(-c4ccc([N+](=O)[O-])cc4)o3)o2)n1	-1	19*	2	5	-1	-5	28*
Cc1cccc(NC(=O)CSc2nnc(-c3ccccc3)n2N)c1	1	24*	6	-5	-3	2	0
Cc1cc(C)cc(C(N)=Nc2cccc(C#N)c2)c1	-2	1	-5	-17	-1	.	.
O=C(Nc1ccc(Oc2ccccc2)cc1)C1CCN(c2nnc(-n3cccc3)s2)CC1	2	.	2	.	3	.	.
Cc1ccc(C(=O)Nc2cccc([N+](=O)[O-])c2)cc1S(=O)(=O)Nc1ccc(NC(=O)c2ccccc2)cc1	-50	30*	-98	-88	0	10	23*
Cc1ccccc1NC(=O)NNC(=O)c1ccc2ccccc2c1O	15	43*	25	12	-1	-8	33*
SMILES	SIAE inh	TCR-CD3 inh	mABHD4 FP	HTRA1 inh	PRMT1 FP inh	BSA probe FL	TCR-CD3 inh conf
COc1ccc(C(=O)C=CNNC(=O)c2ccc(Cl)cc2)cc1	5	22*	-2	31	2	-3	24*
CCOC(=O)C1CCCN(S(=O)(=O)c2cc3c(cc2Br)CCN3C(=O)CC)C1 (stereo not given)	2	.	-3	.	-2	.	.
C=CCN(c1ccccc1)S(=O)(=O)c1ccc2c(c1)oc(=O)n2C	-4	64*	4	-7	-1	3	6
CC(=O)c1ccc(NC(=O)c2cc(Cl)nc3ccccc23)cc1	-3	62*	-12	-20	1	-2	-1
Cc1ccc(C(=O)N2CCN(c3cccc(C)c3C)CC2)o1	2	33*	2	-7	-4	3	-1
COc1cc(OC)cc(C(=O)N/N=C/c2ccc(OC)c(COc3ccc4ccccc4c3)c2)c1	-84	40*	-83	-89	-2	9	35*
O=C(Cn1nc2ccccc2n1)N/N=C/c1cc([N+](=O)[O-])ccc1O	-1	26*	7	3	-4	5	26*
Cc1nonc1NC(=O)CSc1nc(C23CC4CC(CC(C4)C2)C3)nc2ccccc12	-7	20*	-4	-6	-1	4	9
Cc1n[nH]c(=S)n1/N=C/c1c(O)ccc2ccccc12	5	30*	5	6	1	-4	18
Oc1ccc2ccccc2c1C=NN1CCN(Cc2ccc(Cl)cc2)CC1	1	.	1	.	0	.	.
COc1ccc(C(=O)NNC(=O)c2cc3ccccc3cc2O)cc1	4	32*	13	7	3	-11	24*
O=C(Nc1ccc(Cl)cc1)Nc1cc(S(=O)(=O)N2CCOCC2)ccc1N1CCCC1	6	-5	7	0	2	.	.
COc1ccc(-n2c(SCC(=O)NNC(=S)Nc3ccccc3)nc3ccccc3c2=O)cc1	-7	.	-3	.	8	.	.
CN1C(=O)C(C(=O)Nc2ccccc2F)c2ccccc21 (stereo not given)	1	19*	6	-1	-3	-2	1
O[C@@H]1[C@@H](O)[C@H](n2c3ccc(Cl)cc3c3ccc4c5cc(Cl)ccc5[nH]c4c32)OC[C@H]1O	-12	.	-1	.	2	.	.
